≈ marks a conversion by molar mass, not a printed value. Calls of active or inactive are those of the source. No cut-off for these calls is given here.

Data set [1] can be described thus: Antioxidant activity assessed as DPPH radical scavenging activity. The class given is physicochemical. The method in brief: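 DPPH stock 0.1 mmol in DMSO. 1 mL sample diluted with 2 mL DMSO, mixed with 2 mL DPPH stock, absorbance at 517 nm. Tested at 10–50 μg/mL. % inhibition = [(blank−test)/blank]×100, IC50 derived from the concentration series. Run twice.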

Data set [2] in a line: Antioxidant activity assessed as H2O2 scavenging activity. In kind it is physicochemical. The procedure, abridged:
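H2O2 prepared at 2.0 mM in 0.2 M phosphate buffer pH 7.4. Compounds at 10–50 μg/mL added to 0.6 mL of this solution and made up to 4 mL with buffer. H2O2 absorbance read at 230 nm against a buffer blank. % inhibition = [(blank−test)/blank]×100, IC50 derived from the concentration series.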

The subject of a further data set is A549. As to the kind of experiment: Cytotoxicity against human A549 cells at 1 to 500 ug/ml incubated for 24 hrs by MTT assay. The class given is functional, cell-based. The method in brief:
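A549 lung cancer cells grown in MEM with 10% FBS, penicillin and streptomycin, at 37 °C under 5% CO2. Compounds made up at 2 mg/mL in DMSO, filter-sterilized, diluted in medium to 1, 10, 50, 100 and 500 μg/mL. Exposure 24 h, 0.1% DMSO control. MTT (5 mg/mL stock) added for 4 h, formazan dissolved in DMSO, read at 545 nm. Triplicate.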

Data set [3] can be described thus: Anti-inflammatory activity assessed as inhibition of bovine serum albumin denaturation at 10 to 500 ug/ml incubated for 15 mins at 37 degC. In kind it is functional. The procedure, abridged: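 Compounds dissolved in minimal DMF, diluted in 0.2 M phosphate buffer pH 7.4 (final DMF <2.5%). 4 mL test solution mixed with 1 mL of 1 mM albumin and held 15 min at 37 °C, then heated 15 min at 70 °C to denature. After cooling, turbidity read at 660 nm. % inhibition calculated against a no-drug control.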

The term IC50 denotes the concentration that inhibits the measured activity by half. On to `O=C1O[C@H]([C@@H](O)CO)C(O)=C1O` [ASCORBIC ACID], for which the values for the IC50 in data set [1] and in data set [2] were 32.74 µg/mL (≈ 186 µM) and 67.54 µg/mL (≈ 383 µM), respectively.

With `COc1cc(/C=C/C(=O)/C=C(O)/C=C/c2ccc(OCC(=O)Nc3cccc4ccccc34)c(OC)c2)ccc1OCC(=O)Nc1cccc2ccccc12`, the IC50 amounted to 12.65 µg/mL (≈ 17.2 µM) in data set [1] and 41.4 µg/mL (≈ 56.3 µM) in data set [2]. Also, the result with A549 was Active.

With `COc1cc(/C=C/C(=O)CC(=O)/C=C/c2ccc(O)c(OC)c2)ccc1O` [CURCUMIN], the IC50 in data set [1] stood at 14.83 µg/mL (≈ 40.3 µM); in data set [2] it was 34.71 µg/mL (≈ 94.2 µM). In the data set with A549, the outcome was Active. In addition, the inhibition entry in data set [3] is “Active”.

Take `CCN(CC)C(=O)COc1ccc(/C=C/C(=O)/C=C(O)/C=C/c2ccc(OCC(=O)N(CC)CC)c(OC)c2)cc1OC`: the IC50 in data set [1] worked out at 19.68 µg/mL (≈ 33.1 µM); in data set [2] it was 68.16 µg/mL (≈ 115 µM). Moreover, the result in the data set with A549 was Active. For the same molecule, in data set [3], the inhibition entry was “Active”.

For the molecule `COc1cc(/C=C/C(=O)/C=C(O)/C=C/c2ccc(OCC(=O)NC3CCCCC3)c(OC)c2)ccc1OCC(=O)NC1CCCCC1`, the values for the IC50 in data set [1] and in data set [2] were 16 µg/mL (≈ 24.7 µM) and 26.14 µg/mL (≈ 40.4 µM), respectively. Also, the result in the data set with A549 was Active. Also, the inhibition entry in data set [3] is “Active”.

Regarding `COc1cc(/C=C/C(=O)/C=C(O)/C=C/c2ccc(OCC(=O)Nc3ccc(Cl)cc3)c(OC)c2)ccc1OCC(=O)Nc1ccc(Cl)cc1`, the figures for the IC50 in data set [1] and in data set [2] were 12.92 µg/mL (≈ 18.4 µM) and 65.4 µg/mL (≈ 93 µM), respectively. Also, the outcome in the data set on A549 was Active.

For the molecule `COc1cc(/C=C/C(=O)/C=C(O)/C=C/c2ccc(OCC(=O)Nc3ccccc3)c(OC)c2)ccc1OCC(=O)Nc1ccccc1`, the IC50 came to 23.77 µg/mL (≈ 37.5 µM) in data set [1] and 63.7 µg/mL (≈ 100 µM) in data set [2]. The outcome in the data set on A549 was Active. The inhibition entry in data set [3] is “Active”.

For `COc1cc(/C=C/C(=O)/C=C(O)/C=C/c2ccc(OCC(=O)N(C)c3ccccc3)c(OC)c2)ccc1OCC(=O)N(C)c1ccccc1`, the figures for the IC50 in data set [1] and in data set [2] were 12.05 µg/mL (≈ 18.2 µM) and 63.21 µg/mL (≈ 95.4 µM), respectively. Besides, the outcome with A549 was Active. The inhibition result in data set [3] was “Active”.

In the case of `O=C(O)Cc1ccccc1Nc1c(Cl)cccc1Cl`, the inhibition result in data set [3] is “Active”.

Regarding `COc1cc(/C=C/C(=O)/C=C(O)/C=C/c2ccc(OCC(=O)Nc3ccc(C)cc3)c(OC)c2)ccc1OCC(=O)Nc1ccc(C)cc1`, the results for the IC50 in data set [1] and in data set [2] were 22.85 µg/mL (≈ 34.5 µM) and 61.98 µg/mL (≈ 93.5 µM), respectively. Also, the result in the data set with A549 was Active. The inhibition entry in data set [3] was “Active”.

As to `COc1cc(/C=C/C(=O)/C=C(O)/C=C/c2ccc(OCC(=O)Nc3ccc(F)cc3)c(OC)c2)ccc1OCC(=O)Nc1ccc(F)cc1`, the values for the IC50 in data set [1] and in data set [2] were 24.26 µg/mL (≈ 36.2 µM) and 70.51 µg/mL (≈ 105 µM), respectively. For the same molecule, in the data set on A549, the outcome was Active. In data set [3], the inhibition entry was “Active”.

These data come from ChEMBL document CHEMBL3616457, “Synthesis and biological evaluation of new symmetric curcumin derivatives” (Bioorg Med Chem Lett, 2015).
